Columns and labels:
Trypanosoma cruzi [1] = experiment: Trypanocidal activity against Trypanosoma cruzi MHOM/Pe/2011/Arequipa DTU 5 epimastigotes after 48 hrs by resazurin dye based assay; type: functional, organism-based; settings: MHOM/Pe/2011/Arequipa DTU 5, 48 h
In short: (§1)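 Exponential-phase epimastigotes were seeded at 5×10^5 mL^-1 with compounds at 100–0.2 µM (DMSO 0.01% v/v) at 28 °C. After 48 h, resazurin was added for another 24 h. SDS was then added and absorbance read at 570 and 600 nm.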

Trypanosoma cruzi [2] = experiment: Trypanocidal activity against Trypanosoma cruzi IRHOD/CO/2008/SN3 DTU 1 epimastigotes after 48 hrs by resazurin dye based assay; type: functional, organism-based; settings: IRHOD/CO/2008/SN3 DTU 1, 48 h; in short: as §1
Trypanosoma cruzi [3] = experiment: Trypanocidal activity against Trypanosoma cruzi TINF/CH/1956/Tulahuen DTU 6 epimastigotes after 48 hrs by resazurin dye based assay; type: functional, organism-based; settings: TINF/CH/1956/Tulahuen DTU 6, 48 h; in short: as §1
Vero = experiment: Cytotoxicity against African green monkey Vero cells assessed as reduction in cell viability after 72 hrs by resazurin dye based assay; settings: Chlorocebus sabaeus
In short: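 Vero monkey kidney cells grown at 37 °C, 5 % CO2, in RPMI with 10 % heat-inactivated FBS. Seeded at 1.25 × 10^4 mL-1 with compound at 1000 to 1 µM (DMSO 0.01 % v/v). After 48 h, resazurin added for a further 24 h, then SDS. Absorbance read at 570/600 nm. IC50 from triplicates in four separate determinations.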

[4] = Selectivity index, ratio of IC50 for African green monkey Vero cells to IC50 for Trypanosoma cruzi MHOM/Pe/2011/Arequipa DTU 5 epimastigotes; type: toxicity; settings: read-out: Ratio IC50
In short: (§2)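 SI is Vero IC50 divided by the IC50 for the stated parasite form. For Vero cytotoxicity, cells were seeded at 1.25×10^4 mL^-1 with compounds at 1000–1 µM, incubated 48 h, then given resazurin for a further 24 h (72 h total), with absorbance read at 570/600 nm. Triplicate, four determinations.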

[5] = Selectivity index, ratio of IC50 for African green monkey Vero cells to IC50 for Trypanosoma cruzi IRHOD/CO/2008/SN3 DTU 1 epimastigotes; type: toxicity; settings: read-out: Ratio IC50; in short: as §2
[6] = Selectivity index, ratio of IC50 for African green monkey Vero cells to IC50 for Trypanosoma cruzi TINF/CH/1956/Tulahuen DTU 6 epimastigotes; type: toxicity; settings: read-out: Ratio IC50; in short: as §2

Structure (SMILES)	IC50 (Trypanosoma cruzi [1])	IC50 (Trypanosoma cruzi [2])	IC50 (Trypanosoma cruzi [3])	IC50 (Vero)	selectivity ratio [4]	selectivity ratio [5]	selectivity ratio [6]
COc1ccccc1N1CCN(CCC(=O)c2ccc(F)cc2)CC1	58.3 µM	40.5 µM	45.6 µM	24 µM	0.4	0.6	0.5
O=C(CCN1CCN(c2ccc([N+](=O)[O-])cc2)CC1)c1ccc(Cl)c(F)c1	23.8 µM	32.4 µM	15.5 µM	89.2 µM	3.8	2.8	5.7
O=C(CCN1CCN(c2ccc(Cl)cc2)CC1)c1ccc(C(F)(F)F)cc1	52.7 µM	38.2 µM	39.1 µM	54.2 µM	1	1.4	1.4
O=C(CCN1CCN(c2ccc([N+](=O)[O-])cc2)CC1)c1ccc(F)c(Cl)c1	34.2 µM	51 µM	41.5 µM	116 µM	3.4	2.3	2.8
COc1ccc(C(=O)CCN2CCN(c3ccc(F)cc3)CC2)cc1OC	154 µM	61.5 µM	103 µM	175 µM	1.1	2.8	1.7
Cc1ccc(C(=O)CCN2CCN(c3ccc(Cl)cc3)CC2)cc1	31.7 µM	26 µM	29.5 µM	184 µM	5.8	7.1	6.2
O=C(CCN1CCN(c2ccc(C(F)(F)F)cc2)CC1)c1ccc(Br)cc1	30 µM	28.3 µM	28.5 µM	78.8 µM	2.6	2.8	2.8
O=C(CCN1CCN(c2ccc(Cl)cc2)CC1)c1ccc(F)c(Br)c1	26.6 µM	35.1 µM	30.6 µM	206 µM	7.7	5.9	6.7
O=C(CCN1CCN(c2ccc(C(F)(F)F)cc2)CC1)c1ccc(OC(F)(F)F)cc1	51.2 µM	38.4 µM	86.3 µM	64.9 µM	1.3	1.7	0.8
O=C(CCN1CCN(c2ccc([N+](=O)[O-])cc2)CC1)c1ccc(OC(F)(F)F)cc1	41.1 µM	95 µM	52.1 µM	93.2 µM	2.3	1	1.8
O=C(CCN1CCN(c2ccc(F)cc2)CC1)c1ccc(OC(F)(F)F)cc1	85.4 µM	27.6 µM	52.6 µM	70.3 µM	0.8	2.5	1.3
O=C(CCN1CCN(c2ccc(C(F)(F)F)cc2)CC1)c1ccccc1	12.8 µM	16.2 µM	24.9 µM	15.7 µM	1.2	1	0.6
COc1ccc(C(=O)CCN2CCN(Cc3ccccc3)CC2)cc1OC	29.5 µM	55.2 µM	46.2 µM	47.5 µM	1.6	0.9	1
COc1ccc(C(=O)CCN2CCN(c3ccc([N+](=O)[O-])cc3)CC2)cc1OC	94.5 µM	174 µM	105 µM	105 µM	1.1	0.6	1
O=C(CCN1CCN(c2ccc([N+](=O)[O-])cc2)CC1)c1ccc(Br)cc1	27.2 µM	39.7 µM	46.2 µM	79.8 µM	2.9	2	1.7
O=C(CCN1CCN(c2ccc(C(F)(F)F)cc2)CC1)c1ccc(F)c(Cl)c1	21.6 µM	45 µM	29 µM	74.5 µM	3.4	1.7	2.6
COc1ccc(C(=O)CCN2CCN(c3ccc(C(F)(F)F)cc3)CC2)cc1	72.9 µM	32.3 µM	44 µM	135 µM	1.9	4.2	3.1
O=C(CCN1CCN(c2ccc(Cl)cc2)CC1)c1ccc(OC(F)(F)F)cc1	42.2 µM	34.1 µM	61.8 µM	95.6 µM	2.3	2.8	1.5
O=C(CCN1CCN(c2ccc([N+](=O)[O-])cc2)CC1)c1ccc(C(F)(F)F)cc1	13.5 µM	20 µM	15.1 µM	75.7 µM	5.6	3.8	5
O=C(CCN1CCN(c2ccc(F)cc2)CC1)c1ccccc1	65.7 µM	32.9 µM	94.1 µM	13.4 µM	0.2	0.4	0.1
COc1ccc(C(=O)CCN2CCN(c3ccc(Cl)cc3)CC2)cc1OC	90.3 µM	43.9 µM	36.6 µM	185 µM	2.1	4.2	5.1
O=C(CCN1CCN(c2ccc(Cl)cc2)CC1)c1ccc(Cl)c(F)c1	42 µM	51.6 µM	55.5 µM	175 µM	4.2	3.4	3.2
O=C(CCN1CCN(c2ccc([N+](=O)[O-])cc2)CC1)c1ccc(F)cc1	65.8 µM	54.5 µM	78.1 µM	110 µM	1.7	2	1.4
O=C(CCN1CCN(c2ccc([N+](=O)[O-])cc2)CC1)c1ccc(F)c(F)c1	85.2 µM	160 µM	53.1 µM	122 µM	1.4	0.8	2.3
O=C(CCN1CCN(c2ccc(C(F)(F)F)cc2)CC1)c1ccc(Cl)c(F)c1	27.6 µM	49.1 µM	66.7 µM	74.3 µM	2.7	1.5	1.1
O=C(CCN1CCN(c2ccc(F)cc2)CC1)c1ccc(Cl)c(F)c1	39.5 µM	75.3 µM	46.2 µM	105 µM	2.7	1.4	2.3
O=C(CCN1CCN(c2ccc(C(F)(F)F)cc2)CC1)c1ccc(C(F)(F)F)cc1	24.3 µM	34.7 µM	43 µM	49.2 µM	2	1.4	1.1
O=C(CCN1CCN(c2ccccc2F)CC1)c1ccc(F)cc1	37.9 µM	52.6 µM	53.5 µM	49.5 µM	1.3	0.9	0.9

Reference: ChEMBL document CHEMBL4118256, “Second Generation of Mannich Base-Type Derivatives with in Vivo Activity against Trypanosoma cruzi” (J Med Chem, 2018)
